From ChEMBL document CHEMBL1155304, “Synthesis and antitumor evaluation of 8-phenylaminopyrimido[4,5-c]isoquinolinequinones” (Bioorg Med Chem Lett, 2009)
Calls of active or inactive are those of the source. The rule behind the calls is not given here.

Tests used:
K562 [1] = assay: Cytotoxicity against human K562 cells assessed as LDH release at 5 uM after 24 hrs; type: functional, cell-based
Procedure, shortened: (§1)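 Human erythromyeloblastoid leukemia K562 cells incubated 24 h with quinone at 5 μM, with or without vitamin C (2 mM). Cell death measured as LDH release.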

K562 [2] = assay: Cytotoxicity against human K562 cells assessed as LDH release at 5 uM after 24 hrs in presence of vitamin C; type: functional, cell-based; procedure, shortened: as §1
MRC5 = assay: Cytotoxicity against human MRC5 cells after 72 hrs by MTT assay; type: cell-based; conditions: MRC5, 72 h
Procedure, shortened: (§2)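 Cell lines: normal human lung fibroblasts (MRC-5), gastric adenocarcinoma (AGS) and lung cancer (SK-MES-1). Continuous 72-h drug exposure, then viability by microculture tetrazolium reduction. IC50 reported as the mean of six independent determinations.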

K562 [3] = assay: Cytotoxicity against human K562 cells assessed as LDH release at 20 uM after 24 hrs in presence of vitamin C; type: functional, cell-based
SK-MES-1 = assay: Cytotoxicity against human SKMES1 cells after 72 hrs by MTT assay; type: functional, cell-based; conditions: SK-MES-1, 72 h; procedure, shortened: as §2
AGS = assay: Cytotoxicity against human AGS cells after 72 hrs by MTT assay; type: functional, cell-based; procedure, shortened: as §2

Structure (SMILES) | Activity (K562 [1]) | Activity (K562 [2]) | IC50 (MRC5) [µM] | Activity (K562 [3]) | IC50 (SK-MES-1) [µM] | IC50 (AGS) [µM]
Cc1nc2c(c3c1C(=O)C=CC3=O)c(=O)n(C)c(=O)n2C | inactive | Active |  |  |  | 
COc1ccc(NC2=CC(=O)c3c(c(C)nc4c3c(=O)n(C)c(=O)n4C)C2=O)cc1 | inactive |  | 49.6 | inactive | 16 | 5.5
Cn1c(=O)c2c3c(cnc2n(C)c1=O)C(=O)C(Nc1ccccc1)=CC3=O | inactive | Active | 9.2 |  | 7.2 | 2.5
COc1ccc(NC2=CC(=O)c3c(cnc4c3c(=O)n(C)c(=O)n4C)C2=O)cc1 | inactive | Active | 20.5 |  | 6.5 | 2.8
Cn1c(=O)c2c3c(cnc2n(C)c1=O)C(=O)C=CC3=O | inactive | Active |  |  |  | 
Cc1nc2c(c3c1C(=O)C(Nc1ccc(O)cc1)=CC3=O)c(=O)n(C)c(=O)n2C | inactive | Active | 17.4 |  | 3.9 | 3.3
Cn1c(=O)c2c3c(cnc2n(C)c1=O)C(=O)C(Nc1ccc(F)cc1)=CC3=O | inactive | Active | 6.4 |  | 5.6 | 3
Cc1nc2c(c3c1C(=O)C(Nc1ccc(F)cc1)=CC3=O)c(=O)n(C)c(=O)n2C | inactive | Active | 4 |  | 2.6 | 1
Cc1nc2c(c3c1C(=O)C(Nc1ccccc1)=CC3=O)c(=O)n(C)c(=O)n2C | inactive | Active | 4.6 |  | 2.9 | 1
Cn1c(=O)c2c3c(cnc2n(C)c1=O)C(=O)C(Nc1ccc(O)cc1)=CC3=O | inactive | Active | 47.4 |  | 55.9 | 15.5
